# Measured values: ChEMBL document CHEMBL1287718, “1-Benzyl derivatives of 5-(arylamino)uracils as anti-HIV-1 and anti-EBV agents” (Bioorg Med Chem, 2010)
# Tests used:
# [1] = Cytotoxicity against human Akata cells assessed as cell viability by XTT assay; format: cell-based
# In short: (§1)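 EC50 is the concentration that reduces virus replication by 50%. CC50 is the concentration giving 50% loss of viability in uninfected cells. Both are calculated by linear regression analysis. The selectivity index is CC50 divided by EC50.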
# [2] = Selectivity index, ratio of CC50 for human Akata cells to EC50 for Epstein-Barr virus infected in human Akata cells; format: toxicity, cell-based; conditions: read-out: Ratio CC50/EC50; in short: as §1
# Human gammaherpesvirus 4 = test: Antiviral activity against Epstein-Barr virus infected in human Akata cells assessed as virus induced cytopathic effects by XTT assay; format: functional, organism-based; conditions: human gammaherpesvirus 4, Akata; in short: as §1
# [3] = Selectivity index, ratio of CC50 for human CEM-SS cells to EC50 for Human immunodeficiency virus 1 infected in human CEM-SS cells; format: toxicity, cell-based; conditions: read-out: Ratio CC50/EC50; in short: as §1
# [4] = tested on: Human immunodeficiency virus 1; test: Antiviral activity against Human immunodeficiency virus 1 infected in human CEM-SS cells assessed as virus induced cytopathic effects; format: functional, organism-based; conditions: Human immunodeficiency virus 1, CEM-SS; in short: as §1
# [5] = Cytotoxicity against human CEM-SS cells assessed as cell viability by XTT assay; format: cell-based; in short: as §1
SMILES,CC50 [1],selectivity ratio [2],EC50 (Human gammaherpesvirus 4),selectivity ratio [3],EC50 [4],CC50 [5]
O=c1[nH]c(=O)n([C@H]2CO[C@@H](CO)O2)cc1I,> 100 µM,> 3030,0.033 µM,–,–,–
O=c1[nH]c(=O)n(Cc2ccc(Cl)cc2Cl)cc1NCCc1ccccc1,> 100 µM,> 1.5,67.2 µM,> 2.34,42.7 µM,> 100 µM
Cc1ccc(Nc2cn(Cc3ccc(Cl)cc3Cl)c(=O)[nH]c2=O)cc1,92.3 µM,2.1,43.3 µM,–,–,–
O=c1[nH]c(=O)n(Cc2ccc(Cl)cc2Cl)cc1NCc1ccccc1,96.3 µM,2.4,39.6 µM,> 1.8,54.6 µM,> 100 µM
Cc1cccc(Cn2cc(Nc3ccccc3)c(=O)[nH]c2=O)c1,> 100 µM,> 1,99.1 µM,> 4.5,44.7 µM,> 200 µM
Cc1ccccc1Cn1cc(Nc2ccccc2)c(=O)[nH]c1=O,> 100 µM,> 8.3,12 µM,–,> 100 µM,> 100 µM
Cc1cc(C)cc(Cn2cc(Nc3ccccc3)c(=O)[nH]c2=O)c1,96.2 µM,< 4.8,> 20 µM,> 16.8,11.9 µM,> 200 µM
Cc1cn([C@H]2C[C@H](N=[N+]=[N-])[C@@H](CO)O2)c(=O)[nH]c1=O [ZIDOVUDINE],–,–,–,> 125,0.008 µM,> 1 µM
O=c1[nH]c(=O)n(Cc2cccc(Cl)c2)cc1Nc1ccccc1,> 100 µM,> 5,20 µM,–,–,–
Cc1cc(C)cc(Cn2cc(NCc3ccccc3)c(=O)[nH]c2=O)c1,–,–,–,17.8,9.5 µM,168 µM
O=c1[nH]c(=O)n(Cc2cccc(Oc3ccccc3)c2)cc1Nc1ccccc1,> 100 µM,> 43,2.3 µM,–,> 100 µM,> 100 µM
O=c1[nH]c(=O)n(Cc2ccccc2)cc1Nc1ccccc1,–,–,–,–,> 100 µM,> 100 µM
